Assay results from ChEMBL document CHEMBL1123711, “Substituted 1,2,3,4-tetrahydroaminonaphthols: antihypertensive agents, calcium channel blockers, and adrenergic receptor blockers with catecholamine-depleting effects” (J Med Chem, 1987).
The source made the active and inactive calls. No cut-off for these calls is given here.

Columns and labels:
Oryctolagus cuniculus = organism: Oryctolagus cuniculus; assay: Calcium channel blocking activity in vitro in rabbit thoracic aorta preparation (n=4) by using linear regression analysis; format: functional
Method in brief: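 Rabbit thoracic aorta strips held under a 4-g preload in PSS at 37 °C, pH 7.35, gassed with 95% O2/5% CO2, equilibrated ≥1 h. Contraction by high-K+ (100 mM) PSS with Na+ reduced equimolarly. At plateau, cumulative test concentrations were added and relaxation was normalized to initial tension. IC50 by regression on the linear part of the concentration–response curve.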

Rattus norvegicus [1] = assay: Antihypertensive activity as percent maximum (0-6 hr) decrease in blood pressure at 135 umol/kg, perorally (~40-50 mg/kg) in 5 spontaneously hypertensive rats (SHR); format: functional
Rattus norvegicus [2] = assay: Antihypertensive activity as percent maximum (over 24 hr) decrease in blood pressure at 135 umol/kg, perorally (~40-50 mg/kg) in 5 spontaneously hypertensive rats (SHR); format: functional
Rattus norvegicus [3] = assay: Antihypertensive activity as percent maximum (over 24 hr decrease in blood pressure at 135 umol/kg, perorally (~40-50 mg/kg) in 5 spontaneously hypertensive rats (SHR); format: functional
Rattus norvegicus [4] = assay: Antihypertensive activity as percent average (over 24 hr) decrease in blood pressure at 135 umol/kg po (~40-50 mg/kg) in 5 spontaneously hypertensive rats (SHR); format: functional
Rattus norvegicus [5] = assay: Antihypertensive activity as percent maximum (0-6 hr) decrease in blood pressure at 135 umol/kg po (~40-50 mg/kg) in 5 spontaneously hypertensive rats (SHR); format: functional
Canis familiaris = organism: Canis familiaris; assay: Compound was evaluated for the slow action potential blockade in canine Purkinje fibers in vitro (n = 4)
Rattus norvegicus [6] = assay: Antihypertensive activity as percent average (0-24 hr) decrease in blood pressure at 45 umol/kg po (~22 mg/kg) in 4 spontaneously hypertensive rats (SHR); format: functional
Rattus norvegicus [7] = assay: Percent Catecholamine-depletion in brain by administering a dose of 2 x 45 umol/kg, perorally to 4 spontaneously hypertensive rats (SHR).; format: functional
Method in brief: (§1)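 SHR given two oral doses of 45 µmol/kg, 17 h apart. Rats decapitated 4 h after the second dose; hearts and brains quickly removed and frozen. Tissue extracts in glutathione centrifuged at 0 °C, and the protein-free supernatant diluted and assayed in duplicate for catecholamines by radioenzymatic kit.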

Rattus norvegicus [8] = assay: Percent Catecholamine-depletion in heart by administering a dose of 2 x 45 umol/kg, perorally to 4 spontaneously hypertensive rats (SHR).; format: functional; method in brief: as §1
[9] = target: Adrenergic receptor alpha; assay: Compound was evaluated for the alpha-Adrenoceptor pA2 blocking activity in vitro in rabbit thoracic aorta; format: functional, tissue-based, Oryctolagus cuniculus
Rattus norvegicus [10] = assay: Antihypertensive activity as percent maximum (0-6 hr) decrease in blood pressure at 45 umol/kg po (~22 mg/kg) in 4 spontaneously hypertensive rats (SHR); format: functional
Rattus norvegicus [11] = assay: Antihypertensive activity as percent maximum (over 24 h) decrease in blood pressure at 135 umol/kg, perorally (~40-50 mg/kg) in 5 spontaneously hypertensive rats (SHR); format: functional
Rattus norvegicus [12] = assay: Antihypertensive activity as percent maximum (0-6 hr) decrease in blood pressure at 135 umol/kg po (~40-50 mg/kg) in 5 spontaneously hypertensive rats (SHR); NA denotes not active; format: functional, organism-based
Rattus norvegicus [13] = assay: Antihypertensive activity as percent average (over 24 hr) decrease in blood pressure at 135 umol/kg po (~40-50 mg/kg) in 5 spontaneously hypertensive rats (SHR); NA denotes not active; format: functional, organism-based
Rattus norvegicus [14] = assay: Antihypertensive activity as percent maximum (over 24 hr) decrease in blood pressure at 135 umol/kg, perorally (~40-50 mg/kg) in 5 spontaneously hypertensive rats (SHR); NA denotes no activity; format: functional, organism-based
Rattus norvegicus [15] = assay: Antihypertensive activity as percent maximum (0-6 hr) decrease in blood pressure at 135 umol/kg, perorally (~40-50 mg/kg) in 5 spontaneously hypertensive rats (SHR); NA denotes no activity; format: functional, organism-based
Rattus norvegicus [16] = assay: Antihypertensive activity as percent maximum (0-6 hr) decrease in blood pressure at 45 umol/kg poin 5 spontaneously hypertensive rats (SHR); format: functional

| Compound | IC50 (Oryctolagus cuniculus) | Decrease (Rattus norvegicus [1]) | Decrease (Rattus norvegicus [2]) | other results |
| --- | --- | --- | --- | --- |
| Cc1cc2c(cc1C)C[C@H](O)[C@@H](NCCC(c1ccccc1)c1ccccc1)C2.Cl | 1000 nM | 17% | 32% | – |
| COc1ccc(OC)c2c1C[C@H](NCCCc1c[nH]c3ccccc13)[C@@H](O)C2.Cl | 23000 nM | 23% | 24% | – |
| Cl.O[C@H]1Cc2cc3c(cc2C[C@@H]1NCCC(c1ccccc1)c1ccccc1)OCO3 | 300 nM | 25% | 25% | – |
| Cl.O[C@H]1Cc2ccccc2C[C@@H]1NCCC(c1ccccc1)c1ccccc1 | 400 nM | 11% | 8% | – |
| COc1ccc(OC)c2c1C[C@H](NCCCc1ccccc1)[C@@H](O)C2.Cl | 5500 nM | 14% | – | Decrease (Rattus norvegicus [3]): 14% |
| COc1cc2c(cc1OC)C[C@H](NCCC(c1ccccc1)c1ccccc1)CC2.Cl | 200 nM | – | – | Decrease (Rattus norvegicus [4]): 12%; Decrease (Rattus norvegicus [5]): 11% |
| COc1cc2c(cc1OC)C[C@H](O)[C@@H](NCCC(c1ccccc1)c1ccccc1)C2.Cl | 400 nM | – | – | IC50 (Canis familiaris): 270 nM; Decrease (Rattus norvegicus [4]): 34%; Average (Rattus norvegicus [6]): 25%; Depletion (Rattus norvegicus [7]): 0%; Decrease (Rattus norvegicus [5]): 32%; Depletion (Rattus norvegicus [8]): 97%; pA2 [9]: 6; Max (Rattus norvegicus [10]): 21% |
| COc1cc2c(cc1OC)C[C@H](O)[C@@H](NCCC(c1ccccc1)C(C)C)C2.Cl (some centres undefined) | 2500 nM | 8% | – | Decrease (Rattus norvegicus [11]): 10% |
| COc1cc2c(cc1OC)C[C@H](OC)[C@@H](NCCC(c1ccccc1)c1ccccc1)C2 | 1800 nM | – | – | Decrease (Rattus norvegicus [12]): inactive; Decrease (Rattus norvegicus [13]): inactive |
| COc1ccc(OC)c2c1C[C@H](NCC(c1ccccc1)c1ccccc1)[C@@H](O)C2.Cl | 13300 nM | 10% | 16% | – |
| COc1ccc(CCN(C)CCCC(C#N)(c2ccc(OC)c(OC)c2)C(C)C)cc1OC (centres undefined) | 300 nM | – | – | IC50 (Canis familiaris): 110 nM; Decrease (Rattus norvegicus [4]): 32%; Average (Rattus norvegicus [6]): 21%; Decrease (Rattus norvegicus [5]): 40%; Depletion (Rattus norvegicus [8]): 75%; Max (Rattus norvegicus [10]): 16% |
| COc1ccc(OC)c2c1C[C@H](NCCCCc1ccccc1)[C@@H](O)C2.Cl | 3600 nM | 26% | 23% | – |
| COc1cc2c(cc1OC)C[C@H](NCCC(c1ccccc1)c1ccccc1)[C@H](O)C2.Cl | 200 nM | – | – | Decrease (Rattus norvegicus [4]): 19%; Decrease (Rattus norvegicus [5]): 14% |
| COc1ccc(OC)c2c1C[C@H](NCCCc1nc3ccccc3s1)[C@@H](O)C2.Cl | 13500 nM | 16% | 16% | – |
| COc1cc2c(cc1OC)C[C@H](O)[C@@H](NCCC(c1ccccc1)c1ccccc1OC)C2.Cl (some centres undefined) | 600 nM | 21% | 28% | – |
| COc1cc2c(cc1OC)C[C@H](O)[C@@H](NC(=O)CC(c1ccccc1)c1ccccc1)C2 | 9400 nM | 6% | 16% | – |
| COc1ccc(OC)c2c1C[C@H](NCCC(c1ccccc1)c1ccccc1)[C@@H](O)C2.Cl | 1500 nM | 15% | 19% | – |
| COc1ccc(OC)c2c1C[C@H](NCCc1ccccc1)[C@@H](O)C2 | 21000 nM | – | – | Decrease (Rattus norvegicus [14]): inactive; Decrease (Rattus norvegicus [15]): inactive |
| COc1cc2c(cc1OC)C[C@H](O)[C@@H](NCCC1c3ccccc3-c3ccccc31)C2.Cl | 1400 nM | 32% | 34% | – |
| COc1ccc(OC)c2c1C[C@H](NCCCCC(c1ccccc1)c1ccccc1)[C@@H](O)C2.Cl | 2000 nM | 10% | – | Decrease (Rattus norvegicus [11]): 10% |
| COc1cc2c(cc1OC)C[C@H](N(C)CCC(c1ccccc1)c1ccccc1)[C@@H](O)C2 | 400 nM | 11% | 19% | – |
| COc1cc2c(cc1OC)C[C@H](OC(C)=O)[C@@H](NCCC(c1ccccc1)c1ccccc1)C2.Cl | 2800 nM | 34% | 34% | – |
| COc1ccc(OC)c2c1C[C@H](NCCCC(c1ccccc1)c1ccccc1)[C@@H](O)C2.Cl | 800 nM | 6% | 10% | – |
| Cl.Oc1cc2c(cc1O)C[C@H](O)[C@@H](NCCC(c1ccccc1)c1ccccc1)C2 | 19600 nM | – | – | Decrease (Rattus norvegicus [4]): 30%; Decrease (Rattus norvegicus [16]): 29% |
| COc1ccc(OC)c2c1C[C@H](NCCC(C1CCCCC1)C1CCCCC1)[C@@H](O)C2.Cl | – | 27% | 23% | – |
